# In ChEMBL document CHEMBL4414612, “Synthesis and Pharmacological Evaluation of 1-Phenyl-3-Thiophenylurea Derivatives as Cannabinoid Type-1 Receptor Allosteric Modulators” (J Med Chem, 2019):
# Legend:
# Cannabinoid receptor 1 [1] = target: T1, Cannabinoid receptor 1 (Homo sapiens, UniProt P21554); experiment: Inverse agonist activity at human CB1 receptor expressed in HEK293 cell membranes assessed as suppression of [35S]GTPgammaS binding at 10 uM incubated for 60 mins by scintillation counting method; conditions: hek293, 1 h
# Method in brief: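 Inverse agonism on human CB1-HEK293 membranes: compounds were incubated 60 min with 0.1 nM [35S]GTPγS and 30 µM GDP, with no CP55,940 present. Buffer was Tris/MgCl2/EGTA pH 7.4 with 0.5% BSA, at 30 °C. Binding was read by filtration and scintillation counting and normalized to basal (vehicle = 0%).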
# Cannabinoid receptor 2 [2] = target: T2, Cannabinoid receptor 2 (Homo sapiens, UniProt P34972); experiment: Antagonist activity at human CB2 receptor expressed in CHO cells co-expressing Galpha16 assessed as inhibition of EC80 CP55,940-induced calcium mobilization at 10 uM preincubated for 15 mins followed by […] addition measured at 1 sec interval for 90 secs by calcium-5 dye based FLIPR assay relative to CP55,940; format: functional, cell-based
# Method in brief: (§1)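 CB2 antagonist mode in stable human CB2-CHO-RD-HGA16 cells. Cells were dye-loaded, then pretreated with compound for 15 min at 37 °C. CP55,940 was added at its EC80 at the 10 s point, and calcium fluorescence was recorded every 1 s over 90 s.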
# Cannabinoid receptor 2 [3] = target: T2, Cannabinoid receptor 2; experiment: Antagonist activity at human CB2 receptor expressed in CHO cells co-expressing Galpha16 assessed as inhibition of EC80 CP55,940-induced calcium mobilization preincubated for 15 mins followed by […] addition measured at 1 sec interval for 90 secs by calcium-5 dye based FLIPR assay; format: functional, cell-based; method in brief: as §1
# Cannabinoid receptor 2 [4] = target: T2, Cannabinoid receptor 2; experiment: Agonist activity at human CB2 receptor expressed in CHO cells co-expressing Galpha16 assessed as increase in calcium mobilization at 10 uM measured at 1 sec interval for 90 secs by calcium-5 dye based FLIPR assay relative to CP55,940; format: functional, cell-based
# Cannabinoid receptor 1 [5] = target: T1, Cannabinoid receptor 1; experiment: Allosteric modulator activity at human CB1 receptor expressed in HEK293 cell membranes assessed as suppression of 100 nM CP55,940-induced [35S]GTPgammaS binding incubated for 60 mins by scintillation counting method; format: functional
# Cannabinoid receptor 1 [6] = target: T1, Cannabinoid receptor 1; experiment: Agonist activity at human CB1 receptor expressed in CHO-RD-HGA16 cells co-expressing Galpha16 assessed as suppression stimulation of calcium mobilization incubated for 45 mins by Calcium 5 dye based FLIPR assay relative to CP55,940; format: functional, cell-based
# Method in brief: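 CHO-RD-HGA16 cells stably expressing human CB1 (with Galpha16), plated overnight and loaded with Calcium 5 dye for 45 min at 37 °C. […] Compound was added by the FLIPR Tetra at the 10 s point as a single concentration, and fluorescence (485/525 nm) was read every 1 s for 90 s. RFU were expressed as % of CP55,940 Emax.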
# Cannabinoid receptor 1 [7] = target: T1, Cannabinoid receptor 1; experiment: Allosteric modulator activity at human CB1 receptor expressed in CHO-RD-HGA16 cells co-expressing Galpha16 assessed as suppression of 100 nM CP55,940-induced calcium mobilization pre-incubated for 15 mins by Calcium 5 dye based FLIPR assay; format: functional, cell-based
# Cannabinoid receptor 1 [8] = target: T3, Cannabinoid receptor 1 (Mus musculus, UniProt P47746); experiment: Allosteric modulator activity at CB1 receptor in mouse cerebellar membranes assessed as suppression of 1 uM CP55,940-induced [35S]GTPgammaS binding incubated for 60 mins by scintillation counting method; format: functional, cell membranes, Cerebellum, Membrane
# Cannabinoid receptor 1 [9] = target: T3, Cannabinoid receptor 1; experiment: Allosteric modulator activity at CB1 receptor in mouse cerebellar membranes assessed as suppression of 100 nM CP55,940-induced [35S]GTPgammaS binding incubated for 60 mins by scintillation counting method; format: functional, cell membranes, Cerebellum, Membrane
# Cannabinoid receptor 1 [10] = target: T1, Cannabinoid receptor 1; experiment: Displacement of [3H]CP55,940 from human CB1 receptor
# [11] = Half life in rat liver microsomes; format: ADME, Microsome; conditions: liver microsomes
# Method in brief: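 Rat liver microsomes (0.5 mg/mL protein) in 100 mM potassium phosphate pH 7.4 at 37 °C with 1 mM NADPH. Samples were taken at 0, 5, 15, 30 and 45 min, quenched with cold acetonitrile containing internal standards, and analysed by LC/MS/MS. Half-life and clearance were calculated; two independent experiments in duplicate.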
# T1 sequence (P21554 whole entry): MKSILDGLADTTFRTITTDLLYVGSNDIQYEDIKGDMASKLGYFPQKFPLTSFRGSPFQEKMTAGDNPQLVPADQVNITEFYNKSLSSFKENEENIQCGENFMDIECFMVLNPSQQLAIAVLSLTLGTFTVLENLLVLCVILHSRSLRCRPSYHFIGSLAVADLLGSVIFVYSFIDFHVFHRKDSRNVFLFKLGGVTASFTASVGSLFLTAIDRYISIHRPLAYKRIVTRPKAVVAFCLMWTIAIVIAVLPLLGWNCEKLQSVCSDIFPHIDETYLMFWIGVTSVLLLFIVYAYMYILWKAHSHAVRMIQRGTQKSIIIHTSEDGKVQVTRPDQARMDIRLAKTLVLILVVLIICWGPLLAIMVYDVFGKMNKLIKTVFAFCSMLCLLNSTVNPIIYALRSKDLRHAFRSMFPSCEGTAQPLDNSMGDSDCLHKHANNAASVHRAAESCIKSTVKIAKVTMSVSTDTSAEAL
# T2 sequence (P34972 whole entry): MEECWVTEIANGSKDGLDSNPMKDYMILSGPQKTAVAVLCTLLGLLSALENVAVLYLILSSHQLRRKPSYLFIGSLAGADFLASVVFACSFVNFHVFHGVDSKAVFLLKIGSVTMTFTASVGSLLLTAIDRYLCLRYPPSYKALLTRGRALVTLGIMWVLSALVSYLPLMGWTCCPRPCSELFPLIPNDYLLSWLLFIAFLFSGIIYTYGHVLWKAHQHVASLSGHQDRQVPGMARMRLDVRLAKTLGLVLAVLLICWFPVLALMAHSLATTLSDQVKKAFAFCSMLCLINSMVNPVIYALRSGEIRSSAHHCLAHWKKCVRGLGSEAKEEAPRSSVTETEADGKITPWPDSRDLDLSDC
# T3 sequence (P47746 whole entry): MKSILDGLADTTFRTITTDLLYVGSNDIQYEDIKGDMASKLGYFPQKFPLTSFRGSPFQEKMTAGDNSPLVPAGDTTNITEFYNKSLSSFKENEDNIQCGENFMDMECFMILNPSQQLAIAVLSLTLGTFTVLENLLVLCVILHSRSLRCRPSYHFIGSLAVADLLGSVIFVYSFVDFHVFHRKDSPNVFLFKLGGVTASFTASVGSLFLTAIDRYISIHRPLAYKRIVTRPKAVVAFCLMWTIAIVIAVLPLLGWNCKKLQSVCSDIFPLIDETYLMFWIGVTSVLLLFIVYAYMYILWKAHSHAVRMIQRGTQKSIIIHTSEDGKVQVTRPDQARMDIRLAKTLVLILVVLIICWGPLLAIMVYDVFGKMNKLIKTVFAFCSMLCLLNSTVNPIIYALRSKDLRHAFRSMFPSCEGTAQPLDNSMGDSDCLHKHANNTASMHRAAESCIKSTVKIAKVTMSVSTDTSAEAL
SMILES,inhibition (INH) (Cannabinoid receptor 1 [1]),inhibition (Cannabinoid receptor 2 [2]) [%],IC50 (Cannabinoid receptor 2 [3]) [µM],Emax (Cannabinoid receptor 2 [4]) [%],IC50 (Cannabinoid receptor 1 [5]) [µM],Emax (Cannabinoid receptor 1 [6]) [%],IC50 (Cannabinoid receptor 1 [7]) [µM],IC50 (Cannabinoid receptor 1 [8]) [µM],IC50 (Cannabinoid receptor 1 [9]) [µM],Kd (Cannabinoid receptor 1 [10]) [µM],half-life [11] [h]
COc1cccc(-c2ccc(NC(=O)Nc3ccc(Cl)cc3)s2)c1,Active,< 50,> 10,< 10,,,,,,,
O=C(Nc1ccc(Cl)cc1)Nc1ccc(-c2ccncc2)s1,Active,< 50,> 10,< 10,0.263,,,,,,
COc1ccc(-c2cccc(N3CCCC3)n2)cc1NC(=O)Nc1ccc(Cl)cc1,Active,< 50,> 10,< 10,,,,,,,
O=C(Nc1ccc(Cl)cc1)N[C@H]1C[C@H]1c1ccccc1 (relative stereo),Active,< 50,> 10,< 10,,< 30,,,,,
COc1ccccc1-c1ccc(NC(=O)Nc2ccc(Cl)cc2)s1,Active,< 50,> 10,< 10,,,,,,,
COc1ccc(-c2ccc(NC(=O)Nc3ccc(Cl)cc3)s2)cc1,Active,< 50,> 10,< 10,,,,,,,
O=C(Nc1ccc(Cl)cc1)N[C@@H]1CCCN(c2ccccc2)C1,Active,< 50,> 10,< 10,> 10,,3.88,,,,
O=C(Nc1ccc(Cl)cc1)N[C@H]1C[C@@H]1c1ccccc1 (relative stereo),Active,< 50,> 10,< 10,,< 30,,,,,
CN(C)c1cccc(-c2ccc(NC(=O)Nc3ccc(Cl)cc3)s2)c1,Active,< 50,> 10,< 10,,,,2.57,,,
O=C(Nc1ccc(Cl)cc1)Nc1ccc(-c2cccc(Cl)c2)s1,Active,< 50,> 10,< 10,,,,,,,
O=C(Nc1ccc(Cl)cc1)Nc1ccc(-c2ccccc2Cl)s1,Active,< 50,> 10,< 10,,,,,,,
O=C(Nc1ccc(Cl)cc1)Nc1cccc(-c2ccccc2)n1,Active,< 50,> 10,< 10,> 10,,3.53,,,,
O=C(Nc1ccc(Cl)cc1)Nc1ncc(-c2ccccc2)s1,Active,< 50,> 10,< 10,,,,,,,
O=C(Nc1ccc(Cl)cc1)Nc1ccc(-c2cc(Cl)cc(Cl)c2)s1,Active,< 50,> 10,< 10,,,,,,,
COC(=O)c1cccc(-c2ccc(NC(=O)Nc3ccc(Cl)cc3)s2)c1,Active,< 50,> 10,< 10,2.35,,,,,,
O=C(Nc1ccc(Cl)cc1)Nc1cncc(-c2ccccc2)c1,Active,< 50,> 10,< 10,> 10,,0.292,,,,

SMILES,inhibition (INH) (Cannabinoid receptor 1 [1]),inhibition (Cannabinoid receptor 2 [2]) [%],IC50 (Cannabinoid receptor 2 [3]) [µM],Emax (Cannabinoid receptor 2 [4]) [%],IC50 (Cannabinoid receptor 1 [5]) [µM],Emax (Cannabinoid receptor 1 [6]) [%],IC50 (Cannabinoid receptor 1 [7]) [µM],IC50 (Cannabinoid receptor 1 [8]) [µM],IC50 (Cannabinoid receptor 1 [9]) [µM],Kd (Cannabinoid receptor 1 [10]) [µM],half-life [11] [h]
O=C(Nc1ccc(Cl)cc1)Nc1ccc(-c2cccc(F)c2)s1,Active,< 50,> 10,< 10,,,,,,,
O=C(Nc1ccc(Cl)cc1)Nc1ccc(-c2cccnc2)s1,Active,< 50,> 10,< 10,,,,,,,
O=C(Nc1ccc(Cl)cc1)Nc1cc(-c2ccccc2)cs1,Active,< 50,> 10,< 10,,,,,0.776,,
O=C(Nc1ccc(Cl)cc1)Nc1ccnc(-c2ccccc2)c1,Active,< 50,> 10,< 10,2.77,,0.233,,,,
O=C(Nc1ccc(Cl)cc1)Nc1ccc(-c2ccc(Cl)c(Cl)c2)s1,Active,< 50,> 10,< 10,,,,,,,
CC(=O)c1cccc(-c2ccc(NC(=O)Nc3ccc(Cl)cc3)s2)c1,Active,< 50,> 10,< 10,,,,,,,
Cc1cccc(-c2ccc(NC(=O)Nc3ccc(Cl)cc3)s2)c1,Active,< 50,> 10,< 10,,,,,,,
O=C(Nc1ccc(Cl)cc1)Nc1csc(-c2ccccc2)c1,Active,< 50,> 10,< 10,,,,,,,
O=C(Nc1ccc(Cl)cc1)Nc1cc(-c2ccccc2)ccn1,Active,< 50,> 10,< 10,> 10,,0.156,,> 10,,
O=C(Nc1ccc(Cl)cc1)Nc1ccc(-c2ccc(Cl)cc2)s1,Active,< 50,> 10,< 10,,,,,,,
CS(=O)(=O)c1cccc(-c2ccc(NC(=O)Nc3ccc(Cl)cc3)s2)c1,Active,< 50,> 10,< 10,,,,,,,
O=C(Nc1ccc(Cl)cc1)Nc1cccc(-c2ccc[nH]2)c1,,,,,,,,,,0.0014,
O=C(Nc1ccc(Cl)cc1)Nc1cccc(-c2ccc(F)cc2)c1,,,,,,,,,,,> 5
O=C(Nc1ccc(Cl)cc1)Nc1ccc(-c2ccc(F)cc2F)s1,Active,< 50,> 10,< 10,,,,,,,
O=C(Nc1ccc(Cl)cc1)Nc1ccc(-c2ccc(F)cc2)s1,Active,< 50,> 10,< 10,,,,,,,
